36 sequences from the EternaBench riboswitch data can be followed below.

The data set has as its system MS2 coat protein. The data set can be described thus: apparent Kd, MS2 coat protein; higher = weaker binding; RNA-MaP array; FMN 200 µM where present. Summed up: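 Designs were transcribed by stalled E. coli RNA polymerase on Illumina sequencing-chip clusters. They were titrated with SNAP-549-labelled MS2 coat protein from 0.7 or 1.5 nM, doubling to 3 µM, in 100 mM Tris-HCl pH 7.5, 80 mM KCl, 4 mM MgCl2, BSA, DTT, yeast tRNA and Tween-20, without and then with constant ligand. The apparent Kd is the median of filtered per-cluster fits after normalisation of green signal to red-channel RNA signal and control-cluster median Fmax.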

[1] abbreviates: designed as: OFF switch for flavin mononucleotide, no ligand.
Where [2] appears, read: ligand present: flavin mononucleotide, designed as: OFF switch for flavin mononucleotide.
The mark [3] stands for this setting: designed as: ON switch for flavin mononucleotide, no ligand.
Where [4] appears, read: ligand present: flavin mononucleotide, designed as: ON switch for flavin mononucleotide.

“AUACAUGUCCGAGGAUAUCUGGAAACAUUUUCAAGAGAAGGCGGACAUGAGGAUCACCCAUGUCUCUCCUCAUCAAAUCCAAGU”: the “apparent Kd” value is 7.84 nM under setting [1] and 46.6 nM under setting [2].
As for “CGUAUGUGAGGAUAUGACAAUGGUAUCUUCGGAUACCAUUGUCAGAAGGUACAUGAGGAUCACCCAUGUAGAUC”, the “apparent Kd” value worked out at 27.1 nM under setting [1] and 59.9 nM under setting [2].
Regarding “GGAUAGGACAGAGGAUAUACGUGCUAGAGAUACUAGCAAAAUUUCCUCACAUGAGGAUCACCCAUGUAGAAGGAUGUCCUAUCG”, the “apparent Kd” value came out at 5.3 nM under setting [1] and 7.61 nM under setting [2].
The matching figures for “AAACAACGUCAGAAGGCCGAUGGAUUUGACCACGGAGGAUAUGACAUGAGGAUCACCCAUGUGAUGCUUCUAACCCGCUGGGCC”: 31.3 nM and 289 nM.
The matching figures for “GUCAGCUCGUGAGGAUAUACAACACUGCUUCGGCAGUGUAUUAACAUCACAUGAGGAUCACCCAUGUAGAAGGCACGAGCUGAU”: 4.99 nM and 7.45 nM.
Regarding “GGAGCUCCAGCGCAGGAUAUCGACCCAGGGACAUGAGGAUCACCCAUGUUCCAAAAAAAAUGGGUCGAGAAGGGCGUUGGAGAGCC”, the “apparent Kd” value came out at 12.6 nM under setting [3] and 9.62 nM under setting [4].
On to “GAACAUGUCCGAGGAUAUCUGGAAACAUUUCCAAGAGAAGGCGGACAUGAGGAUCACCCAUGUCUCUCCUCAUCAAAUCCAAGU”, for which the “apparent Kd” value runs as follows: under setting [1], 10.1 nM; under setting [2], 91.9 nM.
“UUCUUACGAGGAUAUCGAUGGUGGAACAUGAGGAUCACCCAUGUAUGAGAUAUUGUAUUUCGAGAAGGCGUUCAGU”: the “apparent Kd” value is 55.2 nM under setting [1] and 36.2 nM under setting [2].
The matching figures for “GUAAAUCAUGUAGGAUAUGCAUGGCGAAGCUACGCAGAAGGACAUGAGGAUCACCCAUGUCUCUCCGUCUGCGUACAGACGGAG”: 27.4 nM and 188 nM.
The matching figures for “AUACCACGAGGAUAUCGUCUCUCCCACAUGAGGAUCACCCAUGUUAUCCAUGUUUCGUUUCGAGAAGGCGUGGGUU”: 83.2 nM and 70.2 nM.
With “AUUAUACAUGAGGAUCACCCAUGUAAUUAAUUAAUUAAGAUCAAGGAUAUCAGCUCGAAUAGAGCUGAGAAGGUGAUCACAUGU”, the “apparent Kd” value runs as follows: under setting [3], 330 nM; under setting [4], 287 nM.
As to “GUACUGUAGUGAGGAUAUACGAGAUCGAUAGAUCGGCGAUCCAAUUAUACAUGAGGAUCACCCAUGUAGAAGGCACUUCAGUAC”, the “apparent Kd” value by setting is: under setting [1], 8.75 nM; under setting [2], 55.8 nM.
Turning to “AAUUAAUUAAUACAUGAGGAUCACCCAUGUAAUUAUUAGAUCUAGGAUAUCAGCUCGAAUAGAGCUGAGAAGGAGAUCACAUGU”, the “apparent Kd” value was determined as 19.4 nM under setting [3] and 15 nM under setting [4].
As for “GUGGUCAGACAUGAGGAUCACCCAUGUGGAAUAAAUAAGGAGAAGGAUAUUCAAUAUAGGAUAUAGAAGAAGGUCUGGUUGGUG”, the “apparent Kd” value by setting is: under setting [3], 73.7 nM; under setting [4], 82.7 nM.
Take “AACAAACAUGAGGAUCACCCAUGUGAGGAUAUCGAAACAACAAACAACAAACAACAAACGAGAAGGCGCAACAA”: the “apparent Kd” value under setting [1] turned out to be 29.1 nM and the “apparent Kd” value under setting [2] was 27.6 nM.
Regarding “AUGCUUCACACAGGAUAUACAUGAGGAUCACCCAUGUGUCCACCGUAGCUGACACGAGCUACGCUGUAGAAGGGUGUGAAGCAU”, the “apparent Kd” value under setting [1] came to 19.3 nM and the “apparent Kd” value under setting [2] was 52.8 nM.
As to “GGAUAGGACAGAGGAUAUACGUGCUAGAGAUUCUAGCAAAAUUUCCUCACAUGAGGAUCACCCAUGUAGAAGGCUGUCCUAUCG”, the “apparent Kd” value under setting [1] stood at 15.6 nM and the “apparent Kd” value under setting [2] was 321 nM.
Turning to “UAAUCGUUGCAGAAGGUUAUUAUUAUAACGUGACACUUAACAUGAGGAUCACCCAUGUUUUUUAUGAAGGAUAUGCAACGGUAG”, the “apparent Kd” value turned out to be 7.07 nM under setting [1] and 7.29 nM under setting [2].
Consider “CCUAAGGACACAGGAUAUAGCGUGGUGGCUGGGCUCCAACGGCGAGUGGCGCUAGAAGGGUGACCACAUGAGGAUCACCCAUGU”, for which the “apparent Kd” value under setting [3] worked out at 537 nM and the “apparent Kd” value under setting [4] was 214 nM.
Take “AUCCGGAGUCAGGAUAUGUGGCUAAAGAUGCGCAUAGAAGGGAUUACAUGAGGAUCACCCAUGUGGCUUACAUG”: the “apparent Kd” value reads like this: under setting [1], 132 nM; under setting [2], 109 nM.
Turning to “AUUUCGUUAGCAGGAUAUGGACAGGCCUGUCCGUAUUGAGUCAGUAACAUGAGGAUCACCCAUGUCCAGAAGGGCUCGAAGGGA”, the “apparent Kd” value under setting [1] amounted to 11.2 nM and the “apparent Kd” value under setting [2] came to 12.3 nM.
The matching figures for “AUCGUGCUAGGAUAUACAGACGGGUGUAGACGUGCAGGCAAACAUGAGGAUCACCCAUGUAGAAGGAGUAGUUA”: 159 nM and 88.8 nM.
With “UUAUCUAUGUAAGGAUAUCGAUGAUAUACGCAUCCGACAUGAGGAUCACCCAUGUUUUAUUUUGUCGAGAAGGUACAUUGUCGG”, the “apparent Kd” value is, setting by setting: under setting [3], 61.1 nM; under setting [4], 53.5 nM.
The matching figures for “AGAUACAACCAGAAGGACAUGAGGAUCACCCAUGUAGGAUAUGGGUUACACGUUCCUGGGAAUUGUAACGACGCUACGAAGAGU”: 126 nM and 12.8 nM.
Consider “GUGGUGCAUAUACGUGGAUGUACAUGAGGAUCACCCAUGUGAGAGGAUAUGCGGAUACUAGCUCAGCAGAAGGCUUACAAAUGA”, for which the “apparent Kd” value by setting is: under setting [1], 15.2 nM; under setting [2], 45.8 nM.
“UCCUUGUCCUGAGGAUAUCCGUAGUGACCGAAAGGAGAAGGCAGGACAUGAGGAUCACCCAUGUACCCAGAAAACGUGCAGAGU”: the “apparent Kd” value worked out at 48.1 nM under setting [1] and 525 nM under setting [2].
For the sequence “GCGUAUUUAAUAUUUAUAUAAUUGUCAGAAGGUGAAAAGACGACAUGAGGAUCACCCAUGUAAUUCAAGGAUAUGAUUAAGCGC”, the “apparent Kd” value runs as follows: under setting [3], 30.7 nM; under setting [4], 15.8 nM.
Take “CAGCUGAAUGUGAGGAUAUCUAGAGCUUCGGCUCUAGAGAAGGCACAUGAGGAUCACCCAUGUCUCAACAGCUG”: the “apparent Kd” value reads like this: under setting [1], 39.2 nM; under setting [2], 296 nM.
Turning to “GUUGCUUUCCGAGGAUAUUCAGGGCGUGGAUAUACAUGAGGAUCACCCAUGUGGCGGAAGCCUAGGGAGAAGGCGGGCUGCUUC”, the “apparent Kd” value under setting [3] amounted to 41.1 nM and the “apparent Kd” value under setting [4] is 20.5 nM.
Take “UGUUGUAUUACAGGAUAUCUAUUGUUUUUUUUUAGAGAAGGGUAUUCACAUGAGGAUCACCCAUGUAUAUACGAGGAAGUUGUG”: the “apparent Kd” value reads like this: under setting [3], 60.7 nM; under setting [4], 71.3 nM.
Consider “GGUCCAUUAUGAGGAUAUGGCACCUUAUUGGUGCCAGAAGGCAUGUGUAUUCACAUGAGGAUCACCCAUGUAAUAAAUUGGACC”, for which the “apparent Kd” value by setting is: under setting [3], 87.2 nM; under setting [4], 20 nM.
For the sequence “UUCUGUGUGUGCUAGAGCUGCACAUGAGGAUCACCCAUGUACAGAAGGUGGACGCACACUGUGGCCAAGGAUAUGUAACAUGUU”, the “apparent Kd” value was 6.68 nM under setting [1] and 7.15 nM under setting [2].
Turning to “GUUUAGUGAGGAUAUGUGGCUUCGAUCGAGCGCGGUCUGCUACAGAAGGCACAUGAGGAUCACCCAUGUUUCUC”, the “apparent Kd” value came out at 118 nM under setting [1] and 424 nM under setting [2].
With “UUGGACGUCGUAGGAUAUGUAGGAUAUACCUACAUGAGGAUCACCCAUGUUGACAUGGAAGAAGGACAGAAGGACGAUGUCCAU”, the “apparent Kd” value by setting is: under setting [3], 439 nM; under setting [4], 153 nM.
Take “UGGAAGGUAUGAGGAUAUGCAUGCGAAACGCAUGCAGAAGGCAUGUCAAUAGACAUGAGGAUCACCCAUGUAUUAUCCUUCCAA”: the “apparent Kd” value is 455 nM under setting [3] and 41.7 nM under setting [4].
In the case of “UUAAUGUGAGGAUAUCAGGUGUGCUAGCGUACUGGUACAUCUGAGAAGGCACAUGAGGAUCACCCAUGUUCCAG”, the “apparent Kd” value was determined as 32.8 nM under setting [1] and 100 nM under setting [2].

A word on the apparent Kd: it is a dissociation constant that holds for the conditions of the assay.
